Active and inactive are the calls of the source. No cut-off for these calls is given here.

Data set [1] has as its system A549. The experiment in a line: Cytotoxicity against human A549 cells by MTT assay. It counts as functional, cell-based.
The nature of data set [2]: Cytotoxicity against human H460 cells by MTT assay. Format: functional, cell-based. The settings on record: NCI-H460. Summed up: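 Antiproliferative IC50 in H460 cells; mean ± SD of at least three independent experiments.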
For data set [3], the system named is HCT-116. The experiment in a line: Induction of apoptosis in human HCT116 cells assessed as PARP cleavage at 3 uM after 24 hrs by Western blotting analysis in presence of Z-VAD-FMK. It counts as functional, cell-based. Summed up: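 HCT116 cells treated 24 h with 3 μM compound with or without 20 μM z-VAD-fmk pan-caspase inhibitor; caspase 3 and PARP assessed by Western blot.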

Data set [4] has as its system HCT-116. The data set is described as follows: Induction of apoptosis in human HCT116 cells assessed as accumulation at sub-G1 phase after 24 hrs by propidium iodide staining-based flow cytometric analysis. It counts as functional, cell-based. Summed up: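 HCT116 cells treated with indicated concentrations for 24 h; DNA content analyzed by flow cytometry for cell cycle distribution and sub-G1 fraction; means of at least three independent experiments.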

For data set [5], the target named is Histone deacetylase 5 (Homo sapiens, UniProt Q9UQL6). The data set is described as follows: Inhibition of HDAC5 (unknown origin) by fluorescence assay.
The target of data set [6] is T1, Polyamine deacetylase HDAC10 (Homo sapiens, UniProt Q969S8).
T1 sequence (Q969S8 whole entry): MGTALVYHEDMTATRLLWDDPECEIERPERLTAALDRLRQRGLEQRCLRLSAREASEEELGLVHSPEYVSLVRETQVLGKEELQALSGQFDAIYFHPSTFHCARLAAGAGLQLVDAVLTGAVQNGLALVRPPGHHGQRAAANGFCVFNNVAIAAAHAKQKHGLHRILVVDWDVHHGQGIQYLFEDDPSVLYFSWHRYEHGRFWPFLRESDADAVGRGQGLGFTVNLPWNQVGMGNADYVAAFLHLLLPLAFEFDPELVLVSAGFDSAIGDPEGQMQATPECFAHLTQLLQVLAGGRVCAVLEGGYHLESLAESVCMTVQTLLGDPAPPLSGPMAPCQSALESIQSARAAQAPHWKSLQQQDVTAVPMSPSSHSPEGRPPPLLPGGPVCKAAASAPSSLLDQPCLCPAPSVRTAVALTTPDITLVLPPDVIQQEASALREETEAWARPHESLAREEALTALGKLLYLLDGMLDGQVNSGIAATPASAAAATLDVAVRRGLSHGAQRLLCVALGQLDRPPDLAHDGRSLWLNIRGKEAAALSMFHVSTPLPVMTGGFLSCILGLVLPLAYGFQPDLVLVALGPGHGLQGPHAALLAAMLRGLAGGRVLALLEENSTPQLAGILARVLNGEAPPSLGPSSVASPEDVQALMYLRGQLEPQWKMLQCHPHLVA
The experiment in a line: Inhibition of HDAC10 (unknown origin) by fluorescence assay. Summed up:
(§1)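 Run by a contract testing lab. Compounds were dissolved in DMSO and tested in 10-dose IC50 mode, using 3-fold serial dilution starting at 10 μM. IC50 was taken from the dose series.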

The target of data set [7] is Histone deacetylase 9 (Homo sapiens, UniProt Q9UKV0). The experiment in a line: Inhibition of HDAC9 (unknown origin) by fluorescence assay. Summed up:
as §1

Data set [8] has as its system HCT-116. The data set is described as follows: Induction of apoptosis in human HCT116 cells assessed as PARP cleavage after 24 hrs by Western blotting analysis. It counts as functional, cell-based. Summed up: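 HCT116 cells treated with indicated concentrations for 24 h; lysates probed by Western blot for caspase 3 and PARP cleavage.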
Data set [9] deals with Mus musculus. The experiment in a line: Toxicity in ICR mouse at 400 to 1000 mg/kg, po treated for 7 days measured for 1 week. Format: organism-based. The arrangement: dose 400-1000 mg/kg, route oral. The note with it: in vivo, 168 h. Summed up:
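ICR mice fasted overnight, then given vehicle (0.2 mL/20 g) or compound orally at 400, 600 or 1000 mg/kg (n = 10/group) daily for 7 days, then monitored 1 week; weighed daily for 1 week, then twice weekly; 2/10 deaths defines toxic dose.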

Data set [10] relates to HT-29. The data set is described as follows: Cytotoxicity against human HT-29 cells by MTT assay. Format: functional, cell-based.
For data set [11], the system named is HCT-116. The data set is described as follows: Cytotoxicity against p53 knock down human HCT116 cells at 0.1 to 3 uM after 72 hrs by MTT assay. It counts as functional, cell-based.
Data set [12] has as its system HCT-116. The data set is described as follows: Cytotoxicity against human HCT116 cells by MTT assay. Format: functional, cell-based.
Data set [13] addresses Histone deacetylase 2 (Homo sapiens, UniProt Q92769).
Data set [14] has as its system HCT-116. The data set is described as follows: Induction of apoptosis in p53 knock down human HCT116 cells assessed as caspase-3 activation at 1 uM after 24 hrs by immunoblotting analysis. It counts as functional, cell-based.
Data set [15] deals with T2, Histone deacetylase 7 (Homo sapiens, UniProt Q8WUI4).
T2 sequence (Q8WUI4 whole entry): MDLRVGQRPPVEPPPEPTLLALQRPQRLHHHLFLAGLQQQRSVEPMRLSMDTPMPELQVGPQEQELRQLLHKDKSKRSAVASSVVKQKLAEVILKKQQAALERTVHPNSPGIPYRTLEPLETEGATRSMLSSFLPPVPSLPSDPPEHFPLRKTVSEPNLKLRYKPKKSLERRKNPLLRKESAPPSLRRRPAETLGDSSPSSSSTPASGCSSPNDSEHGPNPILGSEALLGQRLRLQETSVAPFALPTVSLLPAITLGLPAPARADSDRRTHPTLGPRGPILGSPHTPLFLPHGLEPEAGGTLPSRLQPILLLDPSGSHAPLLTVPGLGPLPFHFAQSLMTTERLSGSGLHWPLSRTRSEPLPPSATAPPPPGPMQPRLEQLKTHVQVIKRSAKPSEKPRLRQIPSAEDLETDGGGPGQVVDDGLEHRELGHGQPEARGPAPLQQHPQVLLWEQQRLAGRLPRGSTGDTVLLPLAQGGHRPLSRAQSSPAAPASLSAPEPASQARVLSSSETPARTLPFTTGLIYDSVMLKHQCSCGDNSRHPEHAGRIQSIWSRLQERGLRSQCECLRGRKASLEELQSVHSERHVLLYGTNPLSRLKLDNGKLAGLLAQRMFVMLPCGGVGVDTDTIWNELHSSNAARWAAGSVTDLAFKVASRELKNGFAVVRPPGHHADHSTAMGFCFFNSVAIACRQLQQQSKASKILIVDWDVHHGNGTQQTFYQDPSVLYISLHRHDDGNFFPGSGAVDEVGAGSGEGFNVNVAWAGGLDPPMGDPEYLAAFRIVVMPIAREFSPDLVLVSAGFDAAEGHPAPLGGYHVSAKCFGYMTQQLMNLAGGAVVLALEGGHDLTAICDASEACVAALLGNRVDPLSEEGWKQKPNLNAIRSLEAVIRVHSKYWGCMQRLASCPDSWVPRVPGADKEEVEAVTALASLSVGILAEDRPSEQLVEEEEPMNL
The experiment in a line: Inhibition of HDAC7 (unknown origin) by fluorescence assay. Summed up:
as §1

In data set [16] the test system is HCT-116. The data set is described as follows: Antitumor activity against human HCT116 cells xenografted in nude athymic mouse assessed as tumor growth inhibition at 25 mg/kg/day, po after 2 to 16 days relative to control. Format: functional. The note with it: read-out: TGI.
The target in data set [17] is Histone deacetylase (Homo sapiens) (UniProt Q13547+O15379+Q9UBN7+Q92769+Q9UQL6+Q8WUI4+Q9BY41+Q96DB2+P56524+Q9UKV0+Q969S8). The settings on record: HCT-116, 1 uM.

Sequence of Histone deacetylase 2 (Q92769 whole entry): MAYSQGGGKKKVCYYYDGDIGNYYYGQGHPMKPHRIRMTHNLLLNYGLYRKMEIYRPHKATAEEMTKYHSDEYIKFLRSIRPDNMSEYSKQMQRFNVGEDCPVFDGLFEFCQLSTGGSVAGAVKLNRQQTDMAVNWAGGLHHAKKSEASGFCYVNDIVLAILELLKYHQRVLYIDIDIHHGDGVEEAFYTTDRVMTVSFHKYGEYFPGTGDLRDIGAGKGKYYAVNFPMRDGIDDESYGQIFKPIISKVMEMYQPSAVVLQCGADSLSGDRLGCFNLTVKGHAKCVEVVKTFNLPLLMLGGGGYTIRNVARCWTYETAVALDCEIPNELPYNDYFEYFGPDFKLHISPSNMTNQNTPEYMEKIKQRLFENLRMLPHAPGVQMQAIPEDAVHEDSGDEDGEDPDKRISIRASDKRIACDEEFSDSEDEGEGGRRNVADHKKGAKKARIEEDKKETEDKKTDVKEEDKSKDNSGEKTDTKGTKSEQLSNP
Sequence of Histone deacetylase 9 (Q9UKV0 whole entry): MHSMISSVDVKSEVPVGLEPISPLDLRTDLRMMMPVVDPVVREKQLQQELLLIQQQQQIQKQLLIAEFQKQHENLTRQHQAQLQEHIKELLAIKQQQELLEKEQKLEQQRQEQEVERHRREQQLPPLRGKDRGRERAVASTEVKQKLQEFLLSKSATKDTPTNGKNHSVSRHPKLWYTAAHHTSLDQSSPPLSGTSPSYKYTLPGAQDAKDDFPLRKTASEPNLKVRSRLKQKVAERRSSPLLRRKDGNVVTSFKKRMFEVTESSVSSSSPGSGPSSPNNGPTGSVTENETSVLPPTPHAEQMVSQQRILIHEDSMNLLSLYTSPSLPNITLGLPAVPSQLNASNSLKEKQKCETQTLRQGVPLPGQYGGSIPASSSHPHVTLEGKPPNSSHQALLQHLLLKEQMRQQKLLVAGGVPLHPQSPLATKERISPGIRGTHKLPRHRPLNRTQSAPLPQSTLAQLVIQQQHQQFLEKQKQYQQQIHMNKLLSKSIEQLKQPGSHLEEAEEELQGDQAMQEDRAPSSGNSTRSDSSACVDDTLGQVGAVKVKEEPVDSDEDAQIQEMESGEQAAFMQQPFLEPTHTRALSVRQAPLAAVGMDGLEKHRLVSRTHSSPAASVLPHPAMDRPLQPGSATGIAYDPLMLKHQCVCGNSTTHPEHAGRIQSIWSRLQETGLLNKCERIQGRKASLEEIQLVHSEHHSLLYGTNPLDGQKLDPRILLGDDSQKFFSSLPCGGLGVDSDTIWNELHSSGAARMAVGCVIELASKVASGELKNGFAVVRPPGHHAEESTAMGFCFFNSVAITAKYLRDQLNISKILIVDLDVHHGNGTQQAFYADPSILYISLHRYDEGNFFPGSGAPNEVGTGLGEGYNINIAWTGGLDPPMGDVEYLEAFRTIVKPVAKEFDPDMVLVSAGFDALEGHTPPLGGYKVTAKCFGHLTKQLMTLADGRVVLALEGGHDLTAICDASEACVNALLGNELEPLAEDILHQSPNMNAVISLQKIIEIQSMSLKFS
Sequence of Histone deacetylase 5 (Q9UQL6 whole entry): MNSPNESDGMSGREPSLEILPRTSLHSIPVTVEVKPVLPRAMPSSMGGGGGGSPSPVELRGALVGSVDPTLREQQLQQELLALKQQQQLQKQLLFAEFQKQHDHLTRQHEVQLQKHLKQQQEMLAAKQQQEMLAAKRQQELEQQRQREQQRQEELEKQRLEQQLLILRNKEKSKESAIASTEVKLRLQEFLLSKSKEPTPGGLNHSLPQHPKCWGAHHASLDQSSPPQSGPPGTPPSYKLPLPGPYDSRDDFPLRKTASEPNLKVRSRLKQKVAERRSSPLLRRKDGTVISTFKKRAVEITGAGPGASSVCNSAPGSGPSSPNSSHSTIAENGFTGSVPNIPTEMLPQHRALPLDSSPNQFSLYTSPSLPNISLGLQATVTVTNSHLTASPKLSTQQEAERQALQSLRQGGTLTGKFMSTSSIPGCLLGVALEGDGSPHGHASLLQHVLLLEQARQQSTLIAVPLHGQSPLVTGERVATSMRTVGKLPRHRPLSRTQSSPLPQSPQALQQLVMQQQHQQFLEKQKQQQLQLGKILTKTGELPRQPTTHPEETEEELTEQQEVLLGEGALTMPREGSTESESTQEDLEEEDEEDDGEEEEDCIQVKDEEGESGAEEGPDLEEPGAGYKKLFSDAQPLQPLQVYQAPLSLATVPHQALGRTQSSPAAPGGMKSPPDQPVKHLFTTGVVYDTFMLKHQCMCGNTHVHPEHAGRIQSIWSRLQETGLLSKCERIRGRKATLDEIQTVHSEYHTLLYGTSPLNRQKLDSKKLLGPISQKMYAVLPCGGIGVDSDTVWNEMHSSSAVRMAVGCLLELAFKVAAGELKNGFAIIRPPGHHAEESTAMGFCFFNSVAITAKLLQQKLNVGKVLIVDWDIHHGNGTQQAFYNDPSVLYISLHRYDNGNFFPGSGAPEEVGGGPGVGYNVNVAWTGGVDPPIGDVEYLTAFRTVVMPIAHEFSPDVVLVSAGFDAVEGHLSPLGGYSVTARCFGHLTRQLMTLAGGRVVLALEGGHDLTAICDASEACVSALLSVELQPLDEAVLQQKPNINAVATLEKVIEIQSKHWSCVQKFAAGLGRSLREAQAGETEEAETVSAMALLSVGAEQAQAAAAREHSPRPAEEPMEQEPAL

Take `O=C(/C=C/c1cccc(S(=O)(=O)n2ccc3cccnc32)c1)NO`: the IC50 in data set [1] is 1330 nM; in [2], 570 nM; in data set [5], 8730 nM; in data set [6], 4130 nM; in data set [7], 5340 nM; in [10], 1240 nM. The results for the half-inhibitory concentration (IC50) in data set [12], in data set [13] and in data set [15] were 390 nM, 1160 nM and 4110 nM, respectively. For the same compound, the result in [3], in data set [11] and in data set [14] was inactive. In addition, the values for the Activity entry in data set [4], in data set [8] and in data set [9] were “Dose-dependent effect”, “Dose-dependent effect” and “Non-toxic”, respectively. For the same compound, the inhibition in vivo at 25 mg/kg/day in [16] was 55.8%. For the same compound, in [17], the inhibition result was “inactive”.

The values are drawn from ChEMBL document CHEMBL3259569 (J Med Chem, 2014).
